This is one part of a sample in which hits are shown more often than they occur.
697 NFkB inh = lowers PMA/ionomycin-induced NF-kB signal in 697 B cells; 697 B-cell NF-kB luciferase reporter, 16 h; inhibition, % at 4 µM; actives 0.33% (n = 330,000); in the data active = inhibition above about 35%
Jurkat NFkB inh = inhibitors of the PMA/ionomycin-induced NF-kB reporter in Jurkat cells; PMA/ionomycin-induced NF-kB luciferase reporter, luminescence; inhibition, % at 4 µM; actives 0.53% (n = 330,000); AID 435003; in the data active = inhibition above about 50%
CHOP UPR activ = activators of apoptotic arm of unfolded protein response (CHOP); CHO-CHOP luciferase reporter, UPR activation, luminescence; percent of tunicamycin response over DMSO baseline; actives 0.34% (n = 330,000); activation, % at 10 µM;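 active = at 10 µM dose, activation of 40% or more, normalized to positive control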;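 note: 100% = tunicamycin at 10 µg/mL and 0% = DMSO alone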
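System: CHO-CHOP luciferase reporter cell line; amount: 500 cells/well; buffer or medium: F12 medium containing 10% fetal bovine serum; incubation: 6 h compound exposure at 37 °C after overnight seeding; measured by: luciferase luminescence after 10 min with Steady-Glo reagent; evaluation: % reporter activation, DMSO baseline versus tunicamycin full activation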
XBP1 UPR activ = adaptive UPR (XBP1) activation. CHO-XBP1 luciferase reporter, IRE1-XBP1 UPR activation, luminescence; percent of tunicamycin response, DMSO as zero. activation, % at 20 µM. actives 0.33% (n = 330,000). AID 463104;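 active = versus positive control, 20 µM dose yields 30% or more activation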;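 note: 100% = tunicamycin at 10 µg/mL and 0% = DMSO only wells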
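Material: IRE1-XBP1 luciferase reporter CHO line / Quantity: one thousand reporter cells per well / Buffer or medium: F12 with 10% serum / Compound: 20 µM single concentration, DMSO 1% / Times: 6 h treatment, 37 °C / Detection: Steady-Glo luciferase glow luminescence, 10 min after reagent addition / Benchmarks: tunicamycin high, DMSO low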
CHOP inhibitor = inhibitors of CHOP induction in ER stress response; CHO-K1 CHOP-promoter luciferase, tunicamycin-induced, 15-18 h; inhibition, % at 10 µM; actives 3.8% (n = 220,000); AID 2732;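 active = compounds that reduced the stress-induced luciferase reporter signal by more than about 70% of percent inhibition, limit read from the data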;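 note: 0% = tunicamycin plus vehicle and 100% = wells without tunicamycin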
CHOP confirm = confirmation of CHOP induction inhibitors; shares compounds with CHOP inhibitor; CHO-CHOP promoter luciferase reporter, tunicamycin-induced, luminescence; inhibition, % at 10 µM; actives 45% (n = 2,100); AID 504437;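 active = mean of three repeat readings of reporter signal inhibition above a set limit, cut at about 70% in these data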;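 note: 0% = tunicamycin plus vehicle and 100% = wells lacking tunicamycin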
An asterisk follows results filed as active; / = no result shown.

SMILES	697 NFkB inh	Jurkat NFkB inh	CHOP UPR activ	XBP1 UPR activ	CHOP inhibitor	CHOP confirm
COc1ccc(C2=NN(C(=O)c3ccco3)C(c3cc4ccccc4nc3Cl)C2)cc1 (centres undefined)	-12.2	-3.8	2.6	16.1	103.0*	71.1*
O=C(NC(NC(=S)Nc1cccc(Cl)c1)C(Cl)(Cl)Cl)OCc1ccccc1 (centres undefined)	-32.0	-9.0	-2.1	6.0	109.3*	/
O=Cc1cn(CC(=O)N2CCc3ccccc32)c2ccccc12	-5.6	5.2	-1.6	0.4	18.2	/
NS(=O)(=O)c1ccc(CNC(=O)Cn2nc(C(F)F)cc2C(F)F)cc1	15.6	5.0	2.2	-2.2	/	/
COc1ccc2nc3sc(C(=O)NCc4cccs4)c(N)c3cc2c1	3.1	8.7	-0.1	-2.0	102.0*	8.6
Cc1cc(OCc2nnc(SCC(=O)OC3CCCCC3)o2)ccc1Cl	26.6	-2.2	-0.1	-2.1	36.8	/
C=CCN1C(=O)/C(=C2/Sc3ccc(OC)cc3N2C)SC1=NCc1ccccc1	-12.0	-31.1	1.3	9.5	-0.6	/
Cc1ccc(-n2c(Cl)c(Cl)nc(Cl)c2=O)cc1	/	/	/	/	109.8*	113.5*
O=c1[nH]c(=S)[nH]c(O)c1N=Nc1ccc(-c2ccccc2)cc1[N+](=O)[O-]	/	/	/	/	102.3*	42.2
OC(CNCCc1ccc(C(F)(F)F)cc1)COc1cccc2ccccc12 (centres undefined)	18.8	-2.2	-3.8	14.4	108.0*	133.9*
CCOC(=O)CN(C(=O)CSc1nnc2c(n1)[nH]c1ccccc12)c1ccccc1	-23.3	0.1	-0.5	1.3	17.0	/
Nc1nc(-c2ccccc2)c(N=Nc2ccccc2Cl)s1	-10.4	-0.5	-2.1	0.3	97.1*	80.5*
CCOc1ccc(-n2c(SC)nc3c(c2=O)SCC3)cc1	-20.0	3.5	2.7	0.1	37.5	/
Cc1ccc([N+](=O)[O-])cc1-c1ccc(/C=N/NC(=O)c2cc3c(ccc4ccccc43)o2)o1	19.6	9.4	2.1	-2.8	21.6	/
Cc1ccc(S(=O)(=O)Nc2ccc(-c3nnc(SCc4ccccc4Cl)o3)cc2)cc1	10.1	13.3	0.8	-4.6	20.3	/
CC(C)c1ccccc1NC(=O)Cn1c(/C=C/c2ccccc2)nc2ccccc21	-20.7	-24.7	12.3	32.5*	99.3*	101.2*
Cc1cc(C)cc(Cn2ncc(Cl)c(Cl)c2=O)c1	/	/	/	/	105.9*	-31.1
CCc1nn(C(CC)C(=O)NCCc2ccc(OC)cc2OC)c(=O)c2cc3occc3n12 (centres undefined)	-4.9	-3.8	-0.1	-4.8	/	/
CCCCC(=O)Nc1nc2c(OC)cc([N+](=O)[O-])cc2s1	16.4	7.2	2.9	-4.9	10.5	/
COc1ccc(C(=O)Nc2cccc(OC)c2)cc1	-98.9	-130.1	2.5	1.6	-13.7	/
CCN1C(=O)C(=O)N(CC(=O)N2CCN(c3ccccc3)CC2)C1=O	16.7	5.1	1.4	-1.7	/	/
CCCCc1ccc(NC(=S)Nc2ccc(Cl)c(S(=O)(=O)N(C)C)c2)cc1	/	/	/	/	105.2*	82.9*
COc1cc(/C=C2/C(=O)c3cccc([N+](=O)[O-])c3C2=O)c(Br)cc1O	/	/	/	/	107.3*	4.0
O=C(O)/C(=C\c1cccs1)c1ccccc1	6.4	13.5	1.0	-1.5	23.4	/
NC(=O)COc1ccc(/C=N\NC(=O)CC(=O)NCCc2ccccc2)cc1	10.9	20.4	1.9	3.6	/	/
SMILES	697 NFkB inh	Jurkat NFkB inh	CHOP UPR activ	XBP1 UPR activ	CHOP inhibitor	CHOP confirm
CCCCc1nc(N2CCOCC2)c(C#N)c2c1COC(C)(C)C2	-4.2	-6.5	0.3	-0.5	0.6	/
CCSCCc1nnc(NC(=O)Nc2cccc(C(F)(F)F)c2)s1	1.0	21.7	7.1	10.6	96.3*	99.3*
C=CCSC1=N/C(=C\c2cc(OCC)c(OC(C)=O)c([N+](=O)[O-])c2)C(=O)S1	18.0	10.9	-1.4	-1.8	33.7	/
Cc1cc(=O)c(C(=O)Nc2ccc(N3CCOCC3)cc2N2CCOCC2)nn1-c1ccccc1Cl	-4.0	-4.2	1.0	-1.4	/	/
NS(=O)(=O)c1ccc(N2N=C(c3ccccc3)CC2c2ccc(F)cc2)cc1 (centres undefined)	15.0	-6.4	-2.4	-0.4	104.7*	-25.6
COc1ccc(S(=O)(=O)Nc2ccccc2OC)cc1N=Nc1c(O)[nH]c(=S)[nH]c1=O	20.6	-9.6	-0.2	0.1	/	/
Cc1nc2ccccc2c(=O)n1/N=C/c1cn[nH]c1-c1ccccc1	3.1	-14.2	-0.6	1.5	9.1	/
NC(=O)c1sc2nc(-c3ccccc3)c3c(c2c1N)CCCC3	0.9	-1.4	-1.1	5.3	26.1	/
COc1ccc(N(C(=O)Cc2cccs2)C(C(=O)NC2CCCC2)c2ccncc2)cc1OC (centres undefined)	-3.7	7.0	-0.9	6.0	/	/
Cc1ccc(SCCC(=O)OC(C(=O)NC(N)=O)C(C)C)cc1 (centres undefined)	8.1	-9.5	-0.9	2.5	10.8	/
CCCCc1c(C)nn(-c2nnc3c4ccccc4n(CC)c3n2)c1C	-22.3	-10.4	3.3	28.8	104.5*	99.2*
CC(=O)NCCSc1ccc(S(=O)(=O)N2CCCC2)cn1	8.3	-1.7	-2.6	-4.4	/	/
CCOc1cc(S(=O)(=O)Nc2ccc(CC)cc2)ccc1Cl	-6.0	1.6	0.0	2.7	103.6*	111.2*
CCCCn1c(SCc2ccc(Cl)cc2)nc2c1c(=O)[nH]c(=O)n2C	-25.0	4.0	0.8	17.0	82.0*	/
COC(=O)/C=C/c1c(C)nc(NCc2ccccc2)nc1Cl	17.1	1.2	2.9	-3.7	/	/
COc1cc(C(=O)ON=C2C(C)=CC(=O)C=C2C)cc(OC)c1OC	2.4	-0.8	25.4	-2.7	110.1*	-112.2
CCn1ncc(Br)c1C(=O)Nc1ccn(C23CC4CC(CC(C4)C2)C3)n1	-21.5	-11.9	1.2	0.1	-4.6	/
COc1ccc(C2CC(c3c(-c4ccccc4)c4cc(Cl)ccc4[nH]c3=O)=NN2S(C)(=O)=O)cc1OC (centres undefined)	19.8	4.3	-2.6	4.6	107.7*	125.0*
NS(=O)(=O)c1ccc(CCNC(=O)CNC(=O)c2ccccc2F)cc1	5.8	-13.2	1.2	-1.4	/	/
O=C(CCl)Nc1cc(-c2ccccc2)nn1-c1ccccc1	7.7	9.3	11.9	-5.9	/	83.4*
NNC(=O)c1cc2c(ccc3ccccc32)o1	-4.7	-5.0	-1.9	-1.7	-8.6	/
COc1ccccc1NS(=O)(=O)c1cc([N+](=O)[O-])ccc1N/N=C/c1c[nH]c2ccccc12	-5.1	-9.1	-1.2	7.1	98.5*	51.7
COc1cc(C(C)=O)ccc1OCC(=O)N(CCC1=CCCCC1)c1c(N)n(Cc2ccccc2)c(=O)[nH]c1=O	11.1	-4.2	0.0	-2.4	/	/
Cc1ccc2c(c1)c1c(n2CC(O)Cn2c(C)nc3ccccc32)CCCC1 (centres undefined)	6.9	9.8	-0.5	-1.4	98.1*	81.7*
COc1ccc(NC(=O)c2cc(-c3cccc(OC)c3)on2)cc1	11.3	-3.1	0.1	3.7	-38.2	/

Screens (PubChem BioAssay)
